Laboratory results from ChEMBL document CHEMBL3813699, “Structure-Activity Relationships of a Diverse Class of Halogenated Phenazines That Targets Persistent, Antibiotic-Tolerant Bacterial Biofilms and Mycobacterium tuberculosis” (J Med Chem, 2016).
In brackets after ≈: the same amount, converted by molar mass. Activity calls are given as the source filed them. No cut-off for these calls is given here.

Legend:
[1] = system: Staphylococcus epidermidis; assay: Antibacterial activity against methicillin-resistant Staphylococcus epidermidis ATCC 35984 assessed as biofilm eradication incubated for 24 hrs by CBD assay; type: functional
Procedure, shortened: (§1)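 Calgary Biofilm Device: pegs inoculated with mid-log culture diluted 1,000-fold in TSB + 0.5% glucose, 24 h 37 °C; washed pegs challenged with 2-fold dilutions 24 h 37 °C; pegs moved to fresh TSBG 24 h; MBEC = lowest concentration leaving no turbidity; 2–6 independent experiments.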

[2] = system: Mycobacterium tuberculosis; assay: Antibacterial activity against Mycobacterium tuberculosis H37Ra ATCC 25177 after 7 days by two-fold serial dilution method; type: functional; settings: H37Ra ATCC 25177, 168 h
[3] = system: HeLa; assay: Cytotoxicity against human HeLa cells assessed as cell death at 50 uM after 24 hrs by LDH release assay; type: cell-based
Procedure, shortened: (§2)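 HeLa in DMEM + 10% FBS, 37 °C 5% CO2, at 70–80% confluence treated with 25, 50, 100 µM for 24 h; DMSO vehicle; Triton X-100 2% v/v max-LDH control, medium-only negative; supernatant with LDH reaction mix 30 min room temperature, stopped, absorbance 490 nm.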

[4] = system: Staphylococcus epidermidis; assay: Antibacterial activity against methicillin-resistant Staphylococcus epidermidis ATCC 35984 incubated for 16 to 18 hrs by broth microdilution method; type: functional
[5] = system: Staphylococcus aureus; assay: Antibacterial activity against methicillin-resistant Staphylococcus aureus BAA-44 incubated for 16 to 18 hrs by broth microdilution method; type: functional
[6] = system: Enterococcus faecium; assay: Antibacterial activity against vancomycin-resistant Enterococcus faecium ATCC 700221 incubated for 16 to 18 hrs by broth microdilution method; type: functional
[7] = system: Enterococcus faecium; assay: Antibiofilm activity against […]-resistant Enterococcus faecium ATCC 700221 assessed as biofilm eradication incubated for 24 hrs by CBD assay; type: functional; procedure, shortened: as §1
[8] = system: HeLa; assay: Cytotoxicity against human HeLa cells after 24 hrs by LDH release assay; type: cell-based; procedure, shortened: as §2
[9] = system: Staphylococcus epidermidis; assay: Antibiofilm activity against methicillin-resistant Staphylococcus epidermidis ATCC 35984 assessed as biofilm eradication at 0.1 to 10 uM incubated for 24 hrs by live/dead staining-based fluorescence microscopic analysis; type: functional, organism-based
Procedure, shortened: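 MRSE 35984 mid-log culture diluted 1:1,000, biofilm grown 24 h at 37 °C on glass dish, saline wash, treated in fresh media 0.1, 1, 10 µM for 24 h at 37 °C; DMSO negative control; Live/Dead stain 15 min dark, paraformaldehyde fixed, fluorescence microscopy.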

[10] = system: Staphylococcus aureus; assay: Antibacterial activity against methicillin-resistant Staphylococcus aureus BAA-1707 incubated for 16 to 18 hrs by broth microdilution method; type: functional
[11] = system: HeLa; assay: Cytotoxicity against human HeLa cells assessed as induction of cell death at 100 uM after 24 hrs by LDH release assay; type: cell-based; procedure, shortened: as §2
[12] = system: Staphylococcus epidermidis; assay: Antibiofilm activity against methicillin-resistant Staphylococcus epidermidis ATCC 35984 assessed as reduction in persister cells level within biofilms MBEC incubated for 24 hrs by CBD assay; type: functional; design: scale not given: the % may be the effect or the level left
Procedure, shortened: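 After CBD challenge and recovery, pegs sonicated 30 min in PBS and plated to count viable biofilm cells (CFU/mL) at and below MBEC.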

[13] = Induction of hemolysis in human RBC at 200 uM incubated for 1 hr; type: cell-based, Erythrocyte; settings: red blood cells, read-out: Activity
Procedure, shortened: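 Human RBCs (EDTA), washed three times in Tris-buffered saline pH 7.2; 2% hRBC with compound at final 200 µM, 1 h 37 °C; supernatant OD405; % hemolysis relative to DMSO (0%) and Triton X (100%).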

[14] = system: Staphylococcus epidermidis; assay: Antibacterial activity against Staphylococcus epidermidis ATCC 12228 incubated for 16 to 18 hrs by broth microdilution method; type: functional
[15] = system: Staphylococcus aureus; assay: Antibacterial activity against methicillin-resistant Staphylococcus aureus clinical isolate 2 incubated for 16 to 18 hrs by broth microdilution method; type: functional
[16] = Aqueous solubility of compound in media after 16 hrs; type: physicochemical
[17] = system: Staphylococcus aureus; assay: Antibacterial activity against methicillin-resistant Staphylococcus aureus clinical isolate 2 incubated for 16 hrs by broth microdilution method; type: functional; settings: isolate 2, 16 h
[18] = system: Staphylococcus aureus; assay: Antibiofilm activity against methicillin-resistant Staphylococcus aureus isolate 2 assessed as biofilm eradication incubated for 24 hrs by CBD assay; type: functional; procedure, shortened: as §1
[19] = system: Staphylococcus aureus; assay: Antibacterial activity against methicillin-resistant Staphylococcus aureus clinical isolate 2 incubated for 16 hrs by broth microdilution method in presence of Cu2+; type: functional; settings: isolate 2, 16 h

`Oc1c(Br)cc(I)c2nc3cc(Cl)c(Cl)cc3nc12` showed an MBEC [1] of 2.35 µM, an MBC ([1]; Staphylococcus epidermidis, ATCC 35984, 24 h) of 1.56 µM (≈ 0.733 µg/mL) and an MIC [2] of 12.5 µM (≈ 5.87 µg/mL). For the same molecule, the Activity [3] was “Non-toxic”, the MIC [4] was 3.13 µM (≈ 1.47 µg/mL) and the MIC [5] was 3.13 µM (≈ 1.47 µg/mL). It also gave an MIC [6] of 0.1 µM (≈ 0.047 µg/mL), an MBEC [7] of 0.2 µM and an MBC ([7]; Enterococcus faecium, ATCC 700221, 24 h) of 0.2 µM (≈ 0.094 µg/mL). For the same molecule, the IC50 [8] was over 50 µM, the Activity [9] was “Active” and the MIC [10] was 0.3 µM (≈ 0.141 µg/mL). For the same molecule, the Activity [11] was 70%, the Activity [12] was over 99.99% and the hemolysis at 1 h, 200 µM [13] was 2.7%. For the same molecule, the MIC [14] was 0.1 µM (≈ 0.047 µg/mL), the MIC [15] was 3.13 µM (≈ 1.47 µg/mL) and the solubility at 16 h [16] was 200 µM (≈ 94 µg/mL). It also gave an MIC [17] of 6.25 µM (≈ 2.94 µg/mL), an MBEC [18] of 9.38 µM and an MBC ([18]; Staphylococcus aureus, isolate 2, 24 h) of 3.13 µM (≈ 1.47 µg/mL). For the same molecule, the MIC [19] was 100 µM.
